Test results as given in ChEMBL document CHEMBL4020727, “Synthesis and biological evaluation of largazole zinc-binding group analogs” (Bioorg Med Chem, 2017).
The source made the active and inactive calls. The rule behind the calls is not given here.

Assays:
[1] = molecular target: Histone deacetylase 2 (Homo sapiens, UniProt Q92769); experiment: Inhibition of full length C-terminal FLAG-tagged human HDAC2 expressed in baculovirus infected Sf9 insect cells using BPS HDAC substrate 3 at 10 uM after 30 mins by fluorescence assay relative to control
Outline: (§1)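 Run by a contract lab. Compound incubated with HDAC enzyme, substrate, bovine serum albumin and HDAC buffer in duplicate for 30 min at 37 °C. Quenched with HDAC developer, 15 min at room temperature, fluorescence read at ex 360/em 460 nm. Activity taken as (F−Fb)/(Ft−Fb) against blank and solvent control wells; IC50 from curve fitting.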

[2] = molecular target: T1, Polyamine deacetylase HDAC10 (Homo sapiens) (UniProt Q969S8); experiment: Inhibition of N-terminal GST-tagged/C-terminal His-tagged human HDAC10 (1 to 481 residues) expressed in baculovirus infected Sf9 insect cells using BPS HDAC substrate 3 at 10 uM after 30 mins by fluorescence assay relative to control; outline: as §1
T1 sequence (whole entry): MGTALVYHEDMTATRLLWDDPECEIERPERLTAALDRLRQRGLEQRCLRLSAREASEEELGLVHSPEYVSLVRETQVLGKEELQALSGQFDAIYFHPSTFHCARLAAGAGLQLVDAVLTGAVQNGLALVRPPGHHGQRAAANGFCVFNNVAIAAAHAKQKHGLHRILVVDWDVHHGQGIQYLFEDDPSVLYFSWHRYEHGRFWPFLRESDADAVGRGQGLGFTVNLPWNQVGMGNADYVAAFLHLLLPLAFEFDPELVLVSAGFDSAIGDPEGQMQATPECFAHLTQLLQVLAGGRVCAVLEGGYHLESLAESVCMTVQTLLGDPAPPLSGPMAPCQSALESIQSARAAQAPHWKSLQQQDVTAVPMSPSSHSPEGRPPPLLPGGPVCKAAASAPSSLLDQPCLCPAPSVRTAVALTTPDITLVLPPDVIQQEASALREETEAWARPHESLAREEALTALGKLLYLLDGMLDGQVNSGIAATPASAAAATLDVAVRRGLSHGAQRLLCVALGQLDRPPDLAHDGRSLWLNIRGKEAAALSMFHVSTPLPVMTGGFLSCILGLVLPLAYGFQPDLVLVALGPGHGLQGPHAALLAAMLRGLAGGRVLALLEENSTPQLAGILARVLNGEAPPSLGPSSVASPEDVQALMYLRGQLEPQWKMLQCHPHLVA

[3] = molecular target: Histone deacetylase 3/Nuclear receptor corepressor 2 (HDAC3/NCoR2) (Homo sapiens) (UniProt O15379+Q9Y618); experiment: Inhibition of full length human C-terminal His-tagged HDAC3/N-terminal GST-tagged NCOR2 (395 to 489 residues) expressed in baculovirus infected Sf9 insect cells using BPS HDAC substrate 3 at 10 uM after 30 mins by fluorescence assay relative to control; outline: as §1
[4] = molecular target: Histone deacetylase 5 (Homo sapiens) (UniProt Q9UQL6); experiment: Inhibition of full length N-terminal GST-tagged human HDAC5 expressed in baculovirus infected Sf9 insect cells using BPS HDAC class 2a substrate at 10 uM after 30 mins by fluorescence assay relative to control; outline: as §1
[5] = molecular target: T2, Protein deacetylase HDAC6 (Homo sapiens) (UniProt Q9UBN7); experiment: Inhibition of full length N-terminal GST-tagged human HDAC6 expressed in baculovirus infected Sf9 insect cells using HDAC substrate 3 after at 10 uM 30 mins by fluorescence assay relative to control; outline: as §1
T2 sequence (whole entry): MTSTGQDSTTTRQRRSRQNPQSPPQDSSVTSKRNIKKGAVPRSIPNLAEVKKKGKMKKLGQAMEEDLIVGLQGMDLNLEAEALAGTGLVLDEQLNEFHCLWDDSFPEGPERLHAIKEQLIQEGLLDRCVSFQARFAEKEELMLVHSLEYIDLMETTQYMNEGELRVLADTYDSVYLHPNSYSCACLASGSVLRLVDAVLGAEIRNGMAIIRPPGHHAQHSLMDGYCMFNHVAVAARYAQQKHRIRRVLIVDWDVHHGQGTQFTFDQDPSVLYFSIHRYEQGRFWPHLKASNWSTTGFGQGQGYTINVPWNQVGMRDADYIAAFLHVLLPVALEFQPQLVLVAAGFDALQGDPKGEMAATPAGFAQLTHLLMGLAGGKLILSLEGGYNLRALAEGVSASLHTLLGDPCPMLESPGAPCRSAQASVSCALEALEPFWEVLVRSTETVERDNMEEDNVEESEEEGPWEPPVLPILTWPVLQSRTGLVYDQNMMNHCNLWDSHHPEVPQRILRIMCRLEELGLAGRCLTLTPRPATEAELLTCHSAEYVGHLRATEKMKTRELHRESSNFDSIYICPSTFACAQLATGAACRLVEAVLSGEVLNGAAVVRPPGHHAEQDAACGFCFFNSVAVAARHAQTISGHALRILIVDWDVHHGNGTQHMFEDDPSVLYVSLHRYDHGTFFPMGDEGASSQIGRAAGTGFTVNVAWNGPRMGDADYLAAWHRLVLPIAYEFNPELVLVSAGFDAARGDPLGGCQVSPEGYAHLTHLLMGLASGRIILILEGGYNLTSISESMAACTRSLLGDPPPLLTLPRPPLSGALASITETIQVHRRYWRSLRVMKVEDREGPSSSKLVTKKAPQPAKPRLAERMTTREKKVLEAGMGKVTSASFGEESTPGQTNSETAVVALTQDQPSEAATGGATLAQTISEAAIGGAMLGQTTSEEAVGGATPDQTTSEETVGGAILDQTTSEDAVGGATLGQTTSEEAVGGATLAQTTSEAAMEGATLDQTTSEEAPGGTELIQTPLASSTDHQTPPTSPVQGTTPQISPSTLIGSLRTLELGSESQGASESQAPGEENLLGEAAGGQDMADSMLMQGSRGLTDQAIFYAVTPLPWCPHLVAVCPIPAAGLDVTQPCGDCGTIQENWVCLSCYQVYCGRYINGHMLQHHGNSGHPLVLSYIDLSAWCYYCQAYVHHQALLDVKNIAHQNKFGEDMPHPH

[6] = molecular target: T3, Histone deacetylase 8 (Homo sapiens) (UniProt Q9BY41); experiment: Inhibition of full length C-terminal His-tagged human HDAC8 expressed in baculovirus infected Sf9 insect cells using BPS HDAC class 2a substrate at 10 uM after 30 mins by fluorescence assay relative to control; outline: as §1
T3 sequence (whole entry): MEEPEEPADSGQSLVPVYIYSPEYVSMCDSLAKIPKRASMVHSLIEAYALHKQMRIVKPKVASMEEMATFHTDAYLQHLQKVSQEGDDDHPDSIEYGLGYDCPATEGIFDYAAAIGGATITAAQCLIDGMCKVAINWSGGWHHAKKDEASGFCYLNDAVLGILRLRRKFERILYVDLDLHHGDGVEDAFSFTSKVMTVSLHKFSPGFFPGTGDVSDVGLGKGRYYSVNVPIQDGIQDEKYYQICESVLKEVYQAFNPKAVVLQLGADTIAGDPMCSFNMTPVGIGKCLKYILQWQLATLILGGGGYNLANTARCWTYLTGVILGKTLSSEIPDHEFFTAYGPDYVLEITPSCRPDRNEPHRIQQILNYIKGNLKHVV

[7] = tested on: HCT-116; experiment: Cytotoxicity against human HCT116 cells assessed as change in cell viability at 10 uM after 48 hrs by MTT assay; type: functional, cell-based
Outline: (§2)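 Cells grown in DMEM with 10% FBS, 37 °C, 5% CO2; 1 × 10^4 cells per well plated and left 24 h, then exposed to a range of compound concentrations or vehicle (1% EtOH) for 48 h. Viability read by MTT.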

[8] = tested on: MDA-MB-231; experiment: Cytotoxicity against human MDA-MB-231 cells assessed as change in cell viability at 10 uM after 48 hrs by MTT assay; type: functional, cell-based; outline: as §2
[9] = molecular target: Histone deacetylase 1 (Homo sapiens, UniProt Q13547); experiment: Inhibition of recombinant full length C-terminal His/FLAG-tagged human HDAC1 expressed in baculovirus infected Sf9 insect cells using BPS HDAC substrate 3 at 10 uM after 30 mins by fluorescence assay relative to control; outline: as §1
[10] = species on record: Homo sapiens; experiment: Inhibition of class 1 HDAC in human MDA-MB-231 cells assessed as hyperacetylation of histone H3 (Lys9/14) measured at 8 hrs post treatment by immunoblot analysis; type: cell-based
Outline: (§3)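 Cells in DMEM/10% FBS; 4 × 10^5 cells seeded in 60-mm dishes overnight, then treated for 8 h with 0–10 μM (final) compound or vehicle (1% EtOH). Whole-cell lysates loaded at equal protein (BCA), run on SDS-PAGE, blotted to PVDF and probed with anti-acetyl histone H3 (Lys9/14); β-actin also probed. Chemiluminescent detection.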

[11] = tested on: MDA-MB-231; experiment: Cytotoxicity against human MDA-MB-231 cells assessed as reduction in cell viability after 48 hrs by MTT assay; type: functional, cell-based; details: MDA-MB-231, 48 h; outline: as §2
[12] = tested on: HCT-116; experiment: Cytotoxicity against human HCT116 cells assessed as reduction in cell viability after 48 hrs by MTT assay; type: functional, cell-based; details: HCT-116, 48 h; outline: as §2
[13] = species on record: Homo sapiens; experiment: Inhibition of class 1 HDAC in human HCT116 cells assessed as hyperacetylation of histone H3 (Lys9/14) measured at 8 hrs post treatment by immunoblot analysis; type: cell-based; outline: as §3
[14] = molecular target: Histone deacetylase 3/Nuclear receptor corepressor 2 (HDAC3/NCoR2) (Homo sapiens, UniProt O15379); experiment: Inhibition of full length human C-terminal His-tagged HDAC3/N-terminal GST-tagged NCOR2 (395 to 489 residues) expressed in baculovirus infected Sf9 insect cells using BPS HDAC substrate 3 after 30 mins by fluorescence assay
Outline: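 Run by a contract lab. Compound incubated with HDAC enzyme, substrate, bovine serum albumin and HDAC buffer in duplicate for 30 min at 37 °C. Activity taken as (F−Fb)/(Ft−Fb) against blank and solvent control wells; IC50 from curve fitting.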

[15] = molecular target: Histone deacetylase 5 (Homo sapiens) (UniProt Q9UQL6); experiment: Inhibition of full length N-terminal GST-tagged human HDAC5 expressed in baculovirus infected Sf9 insect cells using BPS HDAC class 2a substrate at 1 uM after 30 mins by fluorescence assay relative to control
Outline: (§4)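 Run by a contract lab. Compound incubated with HDAC enzyme, HDAC substrate, BSA and HDAC buffer, in duplicate, at 37 °C for 30 min. Quenched with HDAC developer, then 15 min at room temperature. Fluorescence read at ex 360/em 460 nm. Percent activity = (F−Fb)/(Ft−Fb), using blank and solvent-control wells. IC50 from curve fitting.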

[16] = molecular target: T4, Polyamine deacetylase HDAC10 (Homo sapiens, UniProt Q969S8); experiment: Inhibition of N-terminal GST-tagged/C-terminal His-tagged human HDAC10 (1 to 481 residues) expressed in baculovirus infected Sf9 insect cells using BPS HDAC substrate 3 after 30 mins by fluorescence assay; outline: as §4
T4 sequence (Q969S8 whole entry): T1 sequence (whole entry)

Sequence of Histone deacetylase 1 (Q13547 whole entry): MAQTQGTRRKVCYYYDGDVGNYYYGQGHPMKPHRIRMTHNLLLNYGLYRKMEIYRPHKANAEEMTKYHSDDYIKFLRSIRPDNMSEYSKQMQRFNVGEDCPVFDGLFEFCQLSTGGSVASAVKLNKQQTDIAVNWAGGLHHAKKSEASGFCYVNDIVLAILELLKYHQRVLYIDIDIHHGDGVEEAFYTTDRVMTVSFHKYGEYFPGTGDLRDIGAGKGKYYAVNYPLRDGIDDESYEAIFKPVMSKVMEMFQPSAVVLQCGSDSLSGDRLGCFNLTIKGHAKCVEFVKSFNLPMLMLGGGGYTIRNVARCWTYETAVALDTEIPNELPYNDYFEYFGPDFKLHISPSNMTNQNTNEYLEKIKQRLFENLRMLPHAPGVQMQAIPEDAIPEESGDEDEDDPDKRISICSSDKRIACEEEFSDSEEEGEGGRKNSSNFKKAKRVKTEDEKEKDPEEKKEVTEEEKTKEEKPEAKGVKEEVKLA
Sequence of Histone deacetylase 5 (Homo sapiens) (Q9UQL6 whole entry): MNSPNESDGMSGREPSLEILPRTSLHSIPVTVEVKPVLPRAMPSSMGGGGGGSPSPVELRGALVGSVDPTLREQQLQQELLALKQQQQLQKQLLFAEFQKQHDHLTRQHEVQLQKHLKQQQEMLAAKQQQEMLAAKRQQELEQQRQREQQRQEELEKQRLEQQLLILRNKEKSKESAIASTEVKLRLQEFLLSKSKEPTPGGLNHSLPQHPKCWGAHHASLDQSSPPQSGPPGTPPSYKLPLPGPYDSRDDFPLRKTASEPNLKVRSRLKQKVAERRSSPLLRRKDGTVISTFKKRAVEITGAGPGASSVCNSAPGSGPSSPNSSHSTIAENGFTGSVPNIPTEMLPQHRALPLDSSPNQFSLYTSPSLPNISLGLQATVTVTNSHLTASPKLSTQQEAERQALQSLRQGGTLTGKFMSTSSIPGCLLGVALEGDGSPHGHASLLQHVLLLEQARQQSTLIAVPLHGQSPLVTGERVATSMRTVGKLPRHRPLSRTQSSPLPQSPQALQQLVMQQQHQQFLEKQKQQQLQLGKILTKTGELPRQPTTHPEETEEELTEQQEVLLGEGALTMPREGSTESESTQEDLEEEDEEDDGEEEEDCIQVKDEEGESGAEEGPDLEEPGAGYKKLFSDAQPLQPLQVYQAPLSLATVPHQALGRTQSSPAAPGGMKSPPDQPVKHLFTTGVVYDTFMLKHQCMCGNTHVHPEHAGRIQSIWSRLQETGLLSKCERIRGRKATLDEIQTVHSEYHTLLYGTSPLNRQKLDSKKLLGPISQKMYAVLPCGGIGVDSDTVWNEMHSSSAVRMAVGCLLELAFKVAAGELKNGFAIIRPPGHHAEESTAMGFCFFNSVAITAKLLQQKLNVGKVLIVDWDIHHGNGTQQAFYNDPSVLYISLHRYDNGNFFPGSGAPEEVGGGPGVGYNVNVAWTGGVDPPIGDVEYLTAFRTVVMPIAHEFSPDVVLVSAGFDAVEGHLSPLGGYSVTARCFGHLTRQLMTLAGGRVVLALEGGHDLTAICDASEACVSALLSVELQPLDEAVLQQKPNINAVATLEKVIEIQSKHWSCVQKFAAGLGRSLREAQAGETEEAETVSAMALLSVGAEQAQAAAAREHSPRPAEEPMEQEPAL
Sequence of Histone deacetylase 2 (Q92769 whole entry): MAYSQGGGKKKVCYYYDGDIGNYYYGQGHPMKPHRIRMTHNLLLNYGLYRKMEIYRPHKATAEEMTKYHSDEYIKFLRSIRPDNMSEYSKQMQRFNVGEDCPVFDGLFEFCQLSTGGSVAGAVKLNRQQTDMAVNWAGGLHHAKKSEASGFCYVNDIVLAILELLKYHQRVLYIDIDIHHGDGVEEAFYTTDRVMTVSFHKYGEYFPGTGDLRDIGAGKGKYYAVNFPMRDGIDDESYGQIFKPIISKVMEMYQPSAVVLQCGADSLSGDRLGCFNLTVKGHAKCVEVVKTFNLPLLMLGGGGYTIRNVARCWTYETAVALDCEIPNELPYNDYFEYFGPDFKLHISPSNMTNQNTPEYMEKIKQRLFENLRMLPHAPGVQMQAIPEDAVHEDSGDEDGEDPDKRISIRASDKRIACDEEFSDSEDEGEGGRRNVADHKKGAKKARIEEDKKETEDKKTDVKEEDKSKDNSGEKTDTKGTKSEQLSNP
Sequence of Histone deacetylase 3/Nuclear receptor corepressor 2 (HDAC3/NCoR2) (O15379 whole entry, the tested form may be a part): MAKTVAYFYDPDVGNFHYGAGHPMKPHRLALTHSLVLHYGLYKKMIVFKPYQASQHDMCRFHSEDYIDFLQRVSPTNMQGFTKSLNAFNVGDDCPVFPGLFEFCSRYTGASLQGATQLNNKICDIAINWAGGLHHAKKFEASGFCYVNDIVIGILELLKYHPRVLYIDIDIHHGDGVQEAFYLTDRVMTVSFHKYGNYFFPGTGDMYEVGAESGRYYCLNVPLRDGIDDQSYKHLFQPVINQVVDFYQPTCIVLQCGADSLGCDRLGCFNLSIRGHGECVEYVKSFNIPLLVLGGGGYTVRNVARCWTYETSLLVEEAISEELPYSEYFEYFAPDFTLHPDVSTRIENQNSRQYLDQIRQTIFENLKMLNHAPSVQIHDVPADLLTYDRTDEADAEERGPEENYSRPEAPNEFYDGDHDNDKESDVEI
Sequence of Histone deacetylase 3/Nuclear receptor corepressor 2 (HDAC3/NCoR2) (Q9Y618 whole entry, further chain, the tested form may be a part): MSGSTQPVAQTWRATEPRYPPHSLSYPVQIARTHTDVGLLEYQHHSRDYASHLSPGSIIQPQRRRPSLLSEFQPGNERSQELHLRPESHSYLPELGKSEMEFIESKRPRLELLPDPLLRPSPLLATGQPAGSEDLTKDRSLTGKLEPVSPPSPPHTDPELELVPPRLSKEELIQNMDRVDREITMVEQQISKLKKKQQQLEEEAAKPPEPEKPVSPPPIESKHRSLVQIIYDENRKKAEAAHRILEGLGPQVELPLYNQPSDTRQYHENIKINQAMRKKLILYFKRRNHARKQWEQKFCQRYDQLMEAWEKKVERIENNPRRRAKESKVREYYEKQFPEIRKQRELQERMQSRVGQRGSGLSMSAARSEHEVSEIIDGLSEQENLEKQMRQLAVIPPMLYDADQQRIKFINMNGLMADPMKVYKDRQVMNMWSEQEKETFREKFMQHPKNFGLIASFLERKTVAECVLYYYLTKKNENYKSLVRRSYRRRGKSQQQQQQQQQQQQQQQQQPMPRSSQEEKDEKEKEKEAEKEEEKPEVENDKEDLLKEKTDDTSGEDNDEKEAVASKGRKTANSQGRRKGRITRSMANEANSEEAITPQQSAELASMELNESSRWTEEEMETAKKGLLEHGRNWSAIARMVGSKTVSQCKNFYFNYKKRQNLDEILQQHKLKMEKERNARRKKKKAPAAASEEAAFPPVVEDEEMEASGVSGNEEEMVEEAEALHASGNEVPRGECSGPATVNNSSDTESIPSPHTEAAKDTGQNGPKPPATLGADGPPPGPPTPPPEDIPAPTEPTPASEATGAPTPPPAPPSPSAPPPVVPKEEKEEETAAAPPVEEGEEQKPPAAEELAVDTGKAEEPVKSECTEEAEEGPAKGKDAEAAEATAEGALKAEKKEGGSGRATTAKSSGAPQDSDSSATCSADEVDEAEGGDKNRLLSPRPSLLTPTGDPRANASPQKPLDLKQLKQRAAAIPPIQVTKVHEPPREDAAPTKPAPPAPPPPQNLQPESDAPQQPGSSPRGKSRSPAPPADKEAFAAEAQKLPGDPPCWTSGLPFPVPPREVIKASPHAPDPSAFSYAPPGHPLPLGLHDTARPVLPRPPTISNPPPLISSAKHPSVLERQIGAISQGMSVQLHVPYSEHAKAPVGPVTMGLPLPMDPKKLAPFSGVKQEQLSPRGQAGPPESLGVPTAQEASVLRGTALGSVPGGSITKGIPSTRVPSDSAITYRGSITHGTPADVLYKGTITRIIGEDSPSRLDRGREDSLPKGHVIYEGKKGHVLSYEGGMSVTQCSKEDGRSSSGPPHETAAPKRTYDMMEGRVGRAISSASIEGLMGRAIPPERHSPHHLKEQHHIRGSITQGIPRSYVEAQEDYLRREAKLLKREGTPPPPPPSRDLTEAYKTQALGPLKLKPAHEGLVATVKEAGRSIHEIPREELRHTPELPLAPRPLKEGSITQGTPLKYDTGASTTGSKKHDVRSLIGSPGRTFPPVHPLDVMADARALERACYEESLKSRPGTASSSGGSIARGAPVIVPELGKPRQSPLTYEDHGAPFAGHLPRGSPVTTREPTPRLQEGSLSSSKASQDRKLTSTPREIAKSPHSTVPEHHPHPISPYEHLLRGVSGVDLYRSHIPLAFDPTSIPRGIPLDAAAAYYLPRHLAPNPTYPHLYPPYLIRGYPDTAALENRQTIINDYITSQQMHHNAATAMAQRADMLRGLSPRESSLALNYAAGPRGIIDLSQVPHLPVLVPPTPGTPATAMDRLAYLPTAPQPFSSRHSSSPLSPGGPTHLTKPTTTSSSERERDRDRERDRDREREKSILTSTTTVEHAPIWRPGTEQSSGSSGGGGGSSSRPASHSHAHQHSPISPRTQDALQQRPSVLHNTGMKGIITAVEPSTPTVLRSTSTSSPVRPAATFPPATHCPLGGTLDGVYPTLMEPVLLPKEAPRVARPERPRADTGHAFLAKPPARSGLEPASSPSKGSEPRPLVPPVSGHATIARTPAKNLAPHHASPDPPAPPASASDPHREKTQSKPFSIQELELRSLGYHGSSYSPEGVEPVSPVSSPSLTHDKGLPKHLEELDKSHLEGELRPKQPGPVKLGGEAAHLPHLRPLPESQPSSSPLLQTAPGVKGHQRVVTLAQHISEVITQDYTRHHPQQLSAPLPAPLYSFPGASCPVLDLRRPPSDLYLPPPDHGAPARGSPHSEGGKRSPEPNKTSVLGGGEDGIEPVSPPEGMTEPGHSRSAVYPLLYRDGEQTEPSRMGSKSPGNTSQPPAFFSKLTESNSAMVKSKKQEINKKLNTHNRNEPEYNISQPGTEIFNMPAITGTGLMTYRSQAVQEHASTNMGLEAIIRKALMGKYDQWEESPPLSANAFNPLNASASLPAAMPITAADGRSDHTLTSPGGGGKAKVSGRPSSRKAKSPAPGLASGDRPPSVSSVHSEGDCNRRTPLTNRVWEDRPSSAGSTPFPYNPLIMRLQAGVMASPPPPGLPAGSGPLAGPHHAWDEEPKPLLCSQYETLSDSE

Compound	inhibition [1]	inhibition [2]	inhibition [3]	inhibition [4]	inhibition [5]	inhibition [6]	inhibition [9]	IC50 [14]	Activity [7]	Activity [8]	inhibition [10]	IC50 [11]	IC50 [12]	inhibition [13]	inhibition [15]	IC50 [16]
CC(C)[C@@H]1NC(=O)[C@]2(C)CSC(=N2)c2csc(n2)CNC(=O)C[C@@H](/C=C/CCN)OC1=O	< 15%	< 15%	< 15%	< 15%	< 15%	< 15%	< 15%	–	inactive	inactive	–	–	–	–	–	–
CCCCCCCC(=O)SCC/C=C/[C@@H]1CC(=O)NCc2nc(cs2)C2=N[C@@](C)(CS2)C(=O)N[C@@H](C(C)C)C(=O)O1 [LARGAZOLE]	–	–	–	–	–	–	–	–	–	–	Dose-dependent effect	1.6 nM	20 nM	Dose-dependent effect	–	–
CC(C)[C@@H]1NC(=O)[C@]2(C)CSC(=N2)c2csc(n2)CNC(=O)C[C@@H](/C=C/CCS)OC1=O	–	–	–	–	–	–	–	–	–	–	–	–	–	–	< 15%	0.5 nM

Further lines, with some results ahead:

inhibition [1]	inhibition [2]	inhibition [3]	inhibition [4]	inhibition [5]	inhibition [6]	inhibition [9]	IC50 [14]	Compound	Activity [7]	Activity [8]	inhibition [10]	IC50 [11]	IC50 [12]	inhibition [13]	inhibition [15]	IC50 [16]
< 15%	19%	< 15%	< 15%	17%	20%	< 15%	–	CC(C)[C@@H]1NC(=O)[C@]2(C)CSC(=N2)c2csc(n2)CNC(=O)C[C@@H](/C=C/CCC(=O)O)OC1=O	inactive	inactive	–	–	–	–	–	–
< 15%	< 15%	< 15%	< 15%	22%	< 15%	< 15%	–	CC(=O)CC(=O)NC/C=C/[C@@H]1CC(=O)NCc2nc(cs2)C2=N[C@@](C)(CS2)C(=O)N[C@@H](C(C)C)C(=O)O1	inactive	inactive	–	–	–	–	–	–
24%	49%	–	< 15%	< 15%	< 15%	30%	8000 nM	CCC(=O)CC/C=C/[C@@H]1CC(=O)NCc2nc(cs2)C2=N[C@@](C)(CS2)C(=O)N[C@@H](C(C)C)C(=O)O1	inactive	inactive	–	–	–	–	–	–
< 15%	< 15%	< 15%	< 15%	< 15%	24%	< 15%	–	CCC/C=C/[C@@H]1CC(=O)NCc2nc(cs2)C2=N[C@@](C)(CS2)C(=O)N[C@@H](C(C)C)C(=O)O1	inactive	inactive	–	–	–	–	–	–
